Results from ChEMBL document CHEMBL1921735, “Antibacterial optimization of 4-aminothiazolyl analogues of the natural product GE2270 A: identification of the cycloalkylcarboxylic acids” (J Med Chem, 2011).
Converted amounts (≈) assume the structure as drawn. The source made the active and inactive calls.

Key:
[1] = tested on: Streptococcus pneumoniae; experiment: Antibacterial activity against Streptococcus pneumoniae by CLSI M07-A8 method; assay type: functional, organism-based
Procedure, shortened: (§1)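 Broth microdilution MIC run per CLSI M07-A8 (2009).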

[2] = tested on: Streptococcus pyogenes; experiment: Antibacterial activity against Streptococcus pyogenes ATCC BAA-595 by CLSI M07-A8 method; assay type: functional; procedure, shortened: as §1
[3] = tested on: Staphylococcus aureus; experiment: Antibacterial activity against methicillin-resistant Staphylococcus aureus isolate A4.018 by CLSI M07-A8 method; assay type: functional
[4] = tested on: Enterococcus faecium; experiment: Antibacterial activity against Enterococcus faecium 7130724 by CLSI M07-A8 method; assay type: functional; procedure, shortened: as §1
[5] = tested on: Staphylococcus aureus; experiment: Antibacterial activity against GE2270-A-resistant Staphylococcus aureus harboring tufA G258D mutant gene by CLSI M07-A8 method; assay type: functional
[6] = tested on: Enterococcus faecalis; experiment: Antibacterial activity against Enterococcus faecalis ATCC 29212 by CLSI M07-A8 method; assay type: functional; procedure, shortened: as §1

| SMILES | Activity [1] | MIC [2] [µg/mL] | MIC [3] [µg/mL] | MIC [4] [µg/mL] | Activity [5] | MIC [6] [µg/mL] | MIC [5] [µg/mL] |
| --- | --- | --- | --- | --- | --- | --- | --- |
| CNC(=O)C[C@@H]1NC(=O)c2csc(n2)-c2ccc(-c3nc(NC(=O)C(C)(C)CCCC(C)(C)C(=O)O)cs3)nc2-c2csc(n2)-c2csc(n2)[C@H]([C@@H](O)c2ccccc2)NC(=O)CNC(=O)c2nc(sc2COC)[C@H](C(C)C)NC(=O)c2nc1sc2C | Active | > 32 | 4 (≈ 3.09 µM) | 1 (≈ 0.772 µM) | inactive | 1 (≈ 0.772 µM) | – |
| CNC(=O)C[C@@H]1NC(=O)c2csc(n2)-c2ccc(-c3nc(NC(=O)OCC(C)(C)N)cs3)nc2-c2csc(n2)-c2csc(n2)[C@H]([C@@H](O)c2ccccc2)NC(=O)CNC(=O)c2nc(sc2COC)[C@H](C(C)C)NC(=O)c2nc1sc2C | Active | 8 (≈ 6.6 µM) | 2 (≈ 1.65 µM) | 1 (≈ 0.825 µM) | inactive | 1 (≈ 0.825 µM) | – |
| CNC(=O)C[C@@H]1NC(=O)c2csc(n2)-c2ccc(-c3nc(NC(=O)OC(C)(C)C)cs3)nc2-c2csc(n2)-c2csc(n2)[C@H]([C@@H](O)c2ccccc2)NC(=O)CNC(=O)c2nc(sc2COC)[C@H](C(C)C)NC(=O)c2nc1sc2C | Active | > 128 | > 128 | > 128 | – | > 128 | > 32 |
| CNC(=O)C[C@@H]1NC(=O)c2csc(n2)-c2ccc(-c3nc(NC(=O)CCC(=O)O)cs3)nc2-c2csc(n2)-c2csc(n2)[C@H]([C@@H](O)c2ccccc2)NC(=O)CNC(=O)c2nc(sc2COC)[C@H](C(C)C)NC(=O)c2nc1sc2C | Active | 4 (≈ 3.34 µM) | 0.25 (≈ 0.209 µM) | 0.5 (≈ 0.418 µM) | inactive | 0.25 (≈ 0.209 µM) | – |
| CNC(=O)C[C@@H]1NC(=O)c2csc(n2)-c2ccc(-c3nc(NC(=O)C45CCC(C(=O)O)(CC4)CC5)cs3)nc2-c2csc(n2)-c2csc(n2)[C@H]([C@@H](O)c2ccccc2)NC(=O)CNC(=O)c2nc(sc2COC)[C@H](C(C)C)NC(=O)c2nc1sc2C | Active | 4 (≈ 3.13 µM) | 0.25 (≈ 0.196 µM) | 0.25 (≈ 0.196 µM) | – | 0.125 (≈ 0.0979 µM) | – |
| CNC(=O)C[C@@H]1NC(=O)c2csc(n2)-c2ccc(-c3nc(C4=N[C@H](C(=O)N5CCC[C@H]5C(N)=O)CO4)cs3)nc2-c2csc(n2)-c2csc(n2)[C@H]([C@@H](O)c2ccccc2)NC(=O)CNC(=O)c2nc(sc2COC)[C@H](C(C)C)NC(=O)c2nc1sc2C | Active | 1 (≈ 0.775 µM) | 0.25 (≈ 0.194 µM) | 0.25 (≈ 0.194 µM) | – | 0.5 (≈ 0.387 µM) | – |
| CNC(=O)C[C@@H]1NC(=O)c2csc(n2)-c2ccc(-c3nc(NC(=O)NCCCC(=O)O)cs3)nc2-c2csc(n2)-c2csc(n2)[C@H]([C@@H](O)c2ccccc2)NC(=O)CNC(=O)c2nc(sc2COC)[C@H](C(C)C)NC(=O)c2nc1sc2C | Active | 16 (≈ 13.1 µM) | 1 (≈ 0.816 µM) | 4 (≈ 3.26 µM) | inactive | 1 (≈ 0.816 µM) | – |
| CNC(=O)C[C@@H]1NC(=O)c2csc(n2)-c2ccc(-c3nc(NC(C)=O)cs3)nc2-c2csc(n2)-c2csc(n2)[C@H]([C@@H](O)c2ccccc2)NC(=O)CNC(=O)c2nc(sc2COC)[C@H](C(C)C)NC(=O)c2nc1sc2C | Active | > 32 | 2 (≈ 1.76 µM) | 1 (≈ 0.878 µM) | – | 1 (≈ 0.878 µM) | > 32 |
| CNC(=O)C[C@@H]1NC(=O)c2csc(n2)-c2ccc(-c3nc(NC(=O)/C=C\C(=O)O)cs3)nc2-c2csc(n2)-c2csc(n2)[C@H]([C@@H](O)c2ccccc2)NC(=O)CNC(=O)c2nc(sc2COC)[C@H](C(C)C)NC(=O)c2nc1sc2C | Active | 16 (≈ 13.4 µM) | 1 (≈ 0.837 µM) | 2 (≈ 1.67 µM) | inactive | 1 (≈ 0.837 µM) | – |
| CNC(=O)C[C@@H]1NC(=O)c2csc(n2)-c2ccc(-c3nc(NC(=O)[C@H]4CC[C@@H](C(=O)O)C4)cs3)nc2-c2csc(n2)-c2csc(n2)[C@H]([C@@H](O)c2ccccc2)NC(=O)CNC(=O)c2nc(sc2COC)[C@H](C(C)C)NC(=O)c2nc1sc2C | Active | 4 (≈ 3.23 µM) | 0.25 (≈ 0.202 µM) | 0.25 (≈ 0.202 µM) | – | 0.25 (≈ 0.202 µM) | – |
| CNC(=O)C[C@@H]1NC(=O)c2csc(n2)-c2ccc(-c3nc(NC(=O)O[C@H]4C[C@@H](C(=O)O)C[C@@H]4N)cs3)nc2-c2csc(n2)-c2csc(n2)[C@H]([C@@H](O)c2ccccc2)NC(=O)CNC(=O)c2nc(sc2COC)[C@H](C(C)C)NC(=O)c2nc1sc2C | Active | 2 (≈ 1.58 µM) | 2 (≈ 1.58 µM) | 4 (≈ 3.16 µM) | – | 1 (≈ 0.789 µM) | – |
| CNC(=O)C[C@@H]1NC(=O)c2csc(n2)-c2ccc(-c3nc(NC(=O)c4ccc(C(=O)O)nc4)cs3)nc2-c2csc(n2)-c2csc(n2)[C@H]([C@@H](O)c2ccccc2)NC(=O)CNC(=O)c2nc(sc2COC)[C@H](C(C)C)NC(=O)c2nc1sc2C | Active | > 32 | 4 (≈ 3.21 µM) | 8 (≈ 6.42 µM) | – | 4 (≈ 3.21 µM) | – |
| CNC(=O)C[C@@H]1NC(=O)c2csc(n2)-c2ccc(-c3nc(NC(=O)c4ccc(C(=O)O)cc4)cs3)nc2-c2csc(n2)-c2csc(n2)[C@H]([C@@H](O)c2ccccc2)NC(=O)CNC(=O)c2nc(sc2COC)[C@H](C(C)C)NC(=O)c2nc1sc2C | Active | 4 (≈ 3.21 µM) | 0.125 (≈ 0.1 µM) | 0.125 (≈ 0.1 µM) | – | 0.125 (≈ 0.1 µM) | – |
| CNC(=O)C[C@@H]1NC(=O)c2csc(n2)-c2ccc(-c3nc(NC(=O)O[C@H]4CC[C@@H](C(=O)O)CC4)cs3)nc2-c2csc(n2)-c2csc(n2)[C@H]([C@@H](O)c2ccccc2)NC(=O)CNC(=O)c2nc(sc2COC)[C@H](C(C)C)NC(=O)c2nc1sc2C | Active | 1 (≈ 0.79 µM) | 0.125 (≈ 0.0987 µM) | 0.125 (≈ 0.0987 µM) | – | 0.125 (≈ 0.0987 µM) | – |
| CNC(=O)C[C@@H]1NC(=O)c2csc(n2)-c2ccc(-c3nc(NC(=O)[C@H]4CC[C@@H](C(=O)O)CC4)cs3)nc2-c2csc(n2)-c2csc(n2)[C@H]([C@@H](O)c2ccccc2)NC(=O)CNC(=O)c2nc(sc2COC)[C@H](C(C)C)NC(=O)c2nc1sc2C | Active | 4 (≈ 3.2 µM) | 0.25 (≈ 0.2 µM) | 0.25 (≈ 0.2 µM) | – | 0.125 (≈ 0.1 µM) | – |
| CNC(=O)C[C@@H]1NC(=O)c2csc(n2)-c2ccc(-c3nc(NC(=O)[C@H]4CC[C@@H]4C(=O)O)cs3)nc2-c2csc(n2)-c2csc(n2)[C@H]([C@@H](O)c2ccccc2)NC(=O)CNC(=O)c2nc(sc2COC)[C@H](C(C)C)NC(=O)c2nc1sc2C | Active | 4 (≈ 3.27 µM) | 0.25 (≈ 0.205 µM) | 0.5 (≈ 0.409 µM) | – | 0.25 (≈ 0.205 µM) | – |
| CNC(=O)C[C@@H]1NC(=O)c2csc(n2)-c2ccc(-c3nc(NC(=O)c4ccnc(C(=O)O)c4)cs3)nc2-c2csc(n2)-c2csc(n2)[C@H]([C@@H](O)c2ccccc2)NC(=O)CNC(=O)c2nc(sc2COC)[C@H](C(C)C)NC(=O)c2nc1sc2C | Active | > 32 | 8 (≈ 6.42 µM) | 8 (≈ 6.42 µM) | – | 2 (≈ 1.61 µM) | – |
| CNC(=O)C[C@@H]1NC(=O)c2csc(n2)-c2ccc(-c3nc(NC(=O)O[C@H]4C[C@H](C(=O)O)C4)cs3)nc2-c2csc(n2)-c2csc(n2)[C@H]([C@@H](O)c2ccccc2)NC(=O)CNC(=O)c2nc(sc2COC)[C@H](C(C)C)NC(=O)c2nc1sc2C | Active | 2 (≈ 1.61 µM) | 0.125 (≈ 0.101 µM) | 0.06 (≈ 0.0484 µM) | – | 0.06 (≈ 0.0484 µM) | – |
